PMC8247525 (Diabetes Care, 2021)
Values belong to the substance of their own block, whether it stands above or below them. Starred links: 1 amine or outer side, 2 acyl side, 3 side chain; linkers in the order of their positions; H or OH if unused. Groups on a side chain read outwards from the residue. No end group written: not given here. *: point of attachment. γGlu = O=C(O)[C@H](CCC(=O)[*:2])N[*:1]; Palmitoyl = CCCCCCCCCCCCCCCC(=O)*

How the values were obtained:
[1] = cited from earlier work; for Reduction of mean body weight: head-to-head phase 2 trial of semaglutide with liraglutide
[2] = system: participants with overweight or obesity and type 2 diabetes; test: Phase 2b study: body weight; format: in vivo, human; settings: for Percent change in body weight from baseline to week 14: LS mean (95% CI), ANCOVA, LOCF; for Weight loss, placebo-adjusted change from baseline: week 54
[3] = system: participants with overweight or obesity and type 2 diabetes; test: Phase 2b study: hepatic parameters; format: in vivo, human; settings: LS mean (95% CI); for Percent change from baseline in GGT levels: after 54 weeks, ad hoc
[4] = system: participants with overweight or obesity and type 2 diabetes; test: Phase 2b study: glycemic control; format: in vivo, human; settings: on metformin, LS mean (95% CI), ANCOVA, LOCF
[5] = system: participants with overweight or obesity and type 2 diabetes; test: Phase 2b study: safety; format: in vivo, human
[6] = system: participants with overweight or obesity and type 2 diabetes; test: Phase 2b study: anti-drug antibodies and exposure; format: in vivo, human
In short: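 Dosing started at 100 µg and rose weekly by 100 µg. Anti-drug antibodies, a secondary end point, were measured in all treated participants by a high-sensitivity assay. Titers were split at 80 and related to trough drug concentrations.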

[7] = liraglutide 1.8 mg s.c. once daily
[8] = cotadutide 100 µg s.c. once daily
[9] = cotadutide 200 µg s.c. once daily
[10] = cotadutide 300 µg s.c. once daily

Substance: Liraglutide: GLP-1 receptor monoagonist, open-label active comparator 1.8 mg (HAEGTFTSDVSSYLEGQAAK([γGlu-Palmitoyl])EFIAWLVRGRG; chains of the INN, looked up) [reference compound]
Reduction of mean body weight [1]: 7.8%
Reduction of body weight ([1]; phase 2 and phase 3 clinical trials): 6–8%
Percent change in body weight from baseline to week 14 ([2]; liraglutide 1.8 mg s.c. once daily, open-label): –3.44 [–4.20, –2.68] %
Weight loss, placebo-adjusted change from baseline [2, 7]: –2.65%
Percent change from baseline in GGT levels [3, 7]: –10.54 [–24.41, 3.33] %

Impact of ADA titer above 80 on pharmacokinetics, relative to population average ([6]; cotadutide, trough concentrations higher at titer >80): approximately twofold
Substance: Cotadutide
Change from baseline to week 14 in HbA1c levels [4, 8]: –1.11 [–1.30, –0.93]
Change from baseline to week 14 in HbA1c levels [4, 9]: –1.32 [–1.44, –1.21]
Change from baseline to week 14 in HbA1c levels [4, 10]: –1.26 [–1.38, –1.14]
Pulse rate versus placebo ([5]; all tested doses of cotadutide, all P = 0.001 to P = 0.006): Increases in pulse rates
Systolic blood pressure [5, 10]: reduction in systolic blood pressure
Rate pressure product ([5]; cotadutide treatment, ad hoc): no notable changes in rate pressure product
Percent change in body weight from baseline to week 14 [2, 8]: –2.98 [–3.87, –2.09] %
Percent change in body weight from baseline to week 14 [2, 9]: –3.67 [–4.22, –3.13] %
Percent change in body weight from baseline to week 14 [2, 10]: –5.01 [–5.57, –4.45] %
Weight loss, placebo-adjusted change from baseline [2, 10]: –4.34%
Anti-drug antibody (ADA) incidence ([6]; cotadutide-treated participants, all doses, high-sensitivity assay): 60.8%
Percent change in fatty liver index, change from baseline [3, 8]: –8.08 [–10.62, –5.54] %
Percent change from baseline in GGT levels [3, 8]: –10.54 [–26.75, 5.68] %
Percent change in fatty liver index, change from baseline [3, 9]: –6.73 [–8.29, –5.17] %
Percent change in fatty liver index, change from baseline [3, 10]: –8.18 [–9.79, –6.57] %
Percent change from baseline in GGT levels [3, 10]: –12.17 [–22.45, –1.90] %

Substance: semaglutide
Reduction of mean body weight [1]: 6.0–13.8%
